Test results as given in ChEMBL document CHEMBL1138290 (J Med Chem, 2007).

What was measured:
K562 = test: Antiproliferative activity against human K562 cells after 48 hrs; assay type: functional, cell-based; conditions: K562, 48 h
Outline: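 Growth of K562 cells measured by counting cells with a hemocytometer after 48 h (2 days) of drug treatment. IC50 is the mean of at least three independent determinations.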

Tubulin = Tubulin (Sus scrofa, UniProt P02554+P02550); test: Inhibition of porcine brain tubulin polymerization
[1] = Cell cycle arrest in KB/HeLa cells assessed as accumulation at G2/M phase after 24 hrs by flow cytometric analysis; assay type: functional, cell-based; conditions: Homo sapiens
Outline: (§1)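 Subconfluent KB/HeLa cells exposed to a range of compound concentrations for 24 h. Cell cycle phase distribution determined by flow cytometry. Experiments run at least in duplicate (n = 2).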

[2] = Cell cycle arrest in KB/HeLa cells assessed as accumulation at S phase at 0.1 nM after 24 hrs by flow cytometric analysis; assay type: functional, cell-based; conditions: Homo sapiens; outline: as §1
[3] = Cell cycle arrest in KB/HeLa cells assessed as accumulation at S phase at 3.16 nM after 24 hrs by flow cytometric analysis; assay type: functional, cell-based; conditions: Homo sapiens; outline: as §1
[4] = Cell cycle arrest in KB/HeLa cells assessed as accumulation at S phase at 0.3 nM after 24 hrs by flow cytometric analysis; assay type: functional, cell-based; conditions: Homo sapiens; outline: as §1
[5] = Cell cycle arrest in KB/HeLa cells assessed as accumulation at S phase at 1 nM after 24 hrs by flow cytometric analysis; assay type: functional, cell-based; conditions: Homo sapiens; outline: as §1
[6] = Cell cycle arrest in KB/HeLa cells assessed as accumulation at S phase at 10 nM after 24 hrs by flow cytometric analysis; assay type: functional, cell-based; conditions: Homo sapiens; outline: as §1
[7] = Cell cycle arrest in KB/HeLa cells assessed as accumulation at S phase at 31.6 nM after 24 hrs by flow cytometric analysis; assay type: functional, cell-based; conditions: Homo sapiens; outline: as §1
[8] = Cell cycle arrest in KB/HeLa cells assessed as accumulation at S phase at 100 nM after 24 hrs by flow cytometric analysis; assay type: functional, cell-based; conditions: Homo sapiens; outline: as §1
[9] = Cell cycle arrest in KB/HeLa cells assessed as accumulation at S phase at 316 nM after 24 hrs by flow cytometric analysis; assay type: functional, cell-based; conditions: Homo sapiens; outline: as §1
[10] = Cell cycle arrest in KB/HeLa cells assessed as accumulation at G2M phase at 0.1 nM after 24 hrs by flow cytometric analysis; assay type: functional, cell-based; conditions: Homo sapiens; outline: as §1
[11] = Cell cycle arrest in KB/HeLa cells assessed as accumulation at G2M phase at 0.3 nM after 24 hrs by flow cytometric analysis; assay type: functional, cell-based; conditions: Homo sapiens; outline: as §1
[12] = Cell cycle arrest in KB/HeLa cells assessed as accumulation at G2M phase at 1 nM after 24 hrs by flow cytometric analysis; assay type: functional, cell-based; conditions: Homo sapiens; outline: as §1
[13] = Cell cycle arrest in KB/HeLa cells assessed as accumulation at G2M phase at 3.16 nM after 24 hrs by flow cytometric analysis; assay type: functional, cell-based; conditions: Homo sapiens
[14] = Cell cycle arrest in KB/HeLa cells assessed as accumulation at G2M phase at 10 nM after 24 hrs by flow cytometric analysis; assay type: functional, cell-based; conditions: Homo sapiens; outline: as §1
[15] = Cell cycle arrest in KB/HeLa cells assessed as accumulation at G2M phase at 31.6 nM after 24 hrs by flow cytometric analysis; assay type: functional, cell-based; conditions: Homo sapiens; outline: as §1
[16] = Cell cycle arrest in KB/HeLa cells assessed as accumulation at G2M phase at 100 nM after 24 hrs by flow cytometric analysis; assay type: functional, cell-based; conditions: Homo sapiens; outline: as §1
[17] = Cell cycle arrest in KB/HeLa cells assessed as accumulation at G2M phase at 316 nM after 24 hrs by flow cytometric analysis; assay type: functional, cell-based; conditions: Homo sapiens; outline: as §1
[18] = Cell cycle arrest in KB/HeLa cells assessed as accumulation at G1 phase at 0.1 nM after 24 hrs by flow cytometric analysis; assay type: functional, cell-based; conditions: Homo sapiens; outline: as §1
[19] = Cell cycle arrest in KB/HeLa cells assessed as accumulation at G1 phase at 0.3 nM after 24 hrs by flow cytometric analysis; assay type: functional, cell-based; conditions: Homo sapiens; outline: as §1
[20] = Cell cycle arrest in KB/HeLa cells assessed as accumulation at G1 phase at 1 nM after 24 hrs by flow cytometric analysis; assay type: functional, cell-based; conditions: Homo sapiens; outline: as §1
[21] = Cell cycle arrest in KB/HeLa cells assessed as accumulation at G1 phase at 3.16 nM after 24 hrs by flow cytometric analysis; assay type: functional, cell-based; conditions: Homo sapiens; outline: as §1
[22] = Cell cycle arrest in KB/HeLa cells assessed as accumulation at G1 phase at 10 nM after 24 hrs by flow cytometric analysis; assay type: functional, cell-based; conditions: Homo sapiens; outline: as §1
[23] = Cell cycle arrest in KB/HeLa cells assessed as accumulation at G1 phase at 31.6 nM after 24 hrs by flow cytometric analysis; assay type: functional, cell-based; conditions: Homo sapiens; outline: as §1
[24] = Cell cycle arrest in KB/HeLa cells assessed as accumulation at G1 phase at 100 nM after 24 hrs by flow cytometric analysis; assay type: functional, cell-based; conditions: Homo sapiens; outline: as §1
[25] = Cell cycle arrest in KB/HeLa cells assessed as accumulation at G1 phase at 316 nM after 24 hrs by flow cytometric analysis; assay type: functional, cell-based; conditions: Homo sapiens; outline: as §1
[26] = Antiproliferative activity against rat L12 cells after 48 hrs by XTT assay; assay type: functional, cell-based
[27] = Antiproliferative activity against rat multidrug-resistant L12 cells after 48 hrs by XTT assay; assay type: functional, cell-based; conditions: L1.2, 48 h
Outline: (§2)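 XTT proliferation assay with 48 h incubation with test compound. Each experiment run at least in duplicate (n = 2). IC50 calculated by nonlinear regression of dose-response curves.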

L1210 = test: Antiproliferative activity against mouse vincristine-resistant L1210 cells after 48 hrs by XTT assay; assay type: functional, cell-based; conditions: L1210, 48 h; outline: as §2
[28] = Cytotoxicity against human KB/HeLa cells after 48 hrs by XTT assay; assay type: functional, cell-based; outline: as §2
RKO = test: Cytotoxicity against human RKO cells with ectopic-inducible expression of p27kip1 after 48 hrs by XTT assay; assay type: functional, cell-based; outline: as §2
P388 [29] = test: Antiproliferative activity against mouse adriamycin-resistant P388 cells after 48 hrs by XTT assay; assay type: functional, cell-based; conditions: P388, 48 h; outline: as §2
P388 [30] = test: Antiproliferative activity against mouse P388 cells after 48 hrs by XTT assay; assay type: functional, cell-based; conditions: P388, 48 h; outline: as §2

## COc1cc(N)ccc1S(=O)(=O)Oc1c2ccccc2cc2sccc12
K562
  IC50: 0.28 µM

## COc1ccc(S(=O)(=O)Oc2c3c(nc4ccccc24)CCCC3)cc1
K562
  IC50: 0.83 µM
Tubulin
  IC50: > 10 µM

## Cc1ccc(S(=O)(=O)Oc2c3ccccc3cc3sccc23)cc1
K562
  IC50: 0.44 µM
Tubulin
  IC50: 1.05 µM

## CC[C@]1(O)C[C@H]2CN(CCc3c([nH]c4ccccc34)[C@@](C(=O)OC)(c3cc4c(cc3OC)N(C=O)[C@H]3[C@@](O)(C(=O)OC)[C@H](OC(C)=O)[C@]5(CC)C=CCN6CC[C@]43[C@@H]65)C2)C1 [VINCRISTINE]
[1]
  EC50: 0.0024 µM
[2]
  Activity: 27.7%
[3]
  Activity: 26%
[4]
  Activity: 24%
[5]
  Activity: 28.3%
[6]
  Activity: 13.1%
[7]
  Activity: 7.2%
[8]
  Activity: 4.8%
[9]
  Activity: 5.9%
[10]
  Activity: 11.1%
[11]
  Activity: 11.7%
[12]
  Activity: 17.2%
[13]
  Activity: 65.8%
[14]
  Activity: 86.7%
[15]
  Activity: 92.6%
[16]
  Activity: 95.1%
[17]
  Activity: 93.8%
[18]
  Activity: 61.2%
[19]
  Activity: 64.5%
[20]
  Activity: 53.7%
[21]
  Activity: 6.5%
[22]
  Activity: 0.5%
[23]
  Activity: 1%
[24]
  Activity: 0.2%
[25]
  Activity: 0.2%

## CC[C@]1(O)C[C@@H]2CN(CCc3c([nH]c4ccccc34)[C@@](C(=O)OC)(c3cc4c(cc3OC)N(C)[C@H]3[C@@](O)(C(N)=O)[C@H](O)[C@]5(CC)C=CCN6CC[C@]43[C@@H]65)C2)C1 [VINDESINE]
[26]
  IC50: 0.001 µM
[27]
  IC50: 0.26 µM
L1210
  IC50: > 5 µM

## Nc1ccc(S(=O)(=O)Oc2c3ccccc3cc3sccc23)cc1
K562
  IC50: 0.13 µM
Tubulin
  IC50: 0.71 µM

## COc1cccc(S(=O)(=O)Oc2c3ccccc3cc3sccc23)c1
K562
  IC50: 0.25 µM
Tubulin
  IC50: 0.29 µM

## Cc1cccc(S(=O)(=O)Oc2c3ccccc3cc3sccc23)c1
K562
  IC50: 0.53 µM
Tubulin
  IC50: 0.74 µM

## CN(C)c1ccc(S(=O)(=O)Oc2c3ccccc3cc3sccc23)cc1
K562
  IC50: 0.08 µM
Tubulin
  IC50: 0.94 µM

## COc1ccc(S(=O)(=O)Oc2c3ccccc3cc3sccc23)cc1OC
K562
  IC50: 0.17 µM
Tubulin
  IC50: 1.27 µM

## O=S(=O)(Oc1c2ccccc2cc2sccc12)c1ccccc1
K562
  IC50: 0.8 µM
Tubulin
  IC50: > 14 µM

## COc1cc2c(c(OC)c1OC)-c1ccc(OC)c(=O)cc1[C@@H](NC(C)=O)CC2 [COLCHICINE]
[28]
  IC50: 0.03 µM
RKO
  IC50: > 14 µM
[1]
  EC50: 0.014 µM
[3]
  Activity: 25.1%
[4]
  Activity: 26.6%
[5]
  Activity: 25.4%
[6]
  Activity: 35.7%
[7]
  Activity: 11.9%
[8]
  Activity: 5.1%
[9]
  Activity: 5.2%
[11]
  Activity: 10.1%
[12]
  Activity: 10%
[14]
  Activity: 32.1%
[15]
  Activity: 87.6%
[16]
  Activity: 94.7%
[17]
  Activity: 94.5%
[19]
  Activity: 63.3%
[20]
  Activity: 64.7%
[21]
  Activity: 64.3%
[22]
  Activity: 32.2%
[23]
  Activity: 0.5%
[24]
  Activity: 0.3%
[25]
  Activity: 0.3%

## O=[N+]([O-])c1ccc(S(=O)(=O)Oc2c3ccccc3cc3sccc23)cc1
K562
  IC50: 2.3 µM
Tubulin
  IC50: > 14 µM

## CNc1ccc(S(=O)(=O)Oc2c3ccccc3cc3sccc23)cc1
K562
  IC50: 0.05 µM
Tubulin
  IC50: 0.29 µM

## O=S(=O)(Oc1c2ccccc2cc2sccc12)c1ccc(NO)cc1
K562
  IC50: 0.4 µM

## COc1ccc(S(=O)(=O)Oc2c3c(Cl)cccc3cc3cccc(Cl)c23)cc1
K562
  IC50: 10 µM
Tubulin
  IC50: > 10 µM

## COc1ccc(S(=O)(=O)Oc2c3cccc(Cl)c3cc3c(Cl)cccc23)cc1
K562
  IC50: 1.7 µM
Tubulin
  IC50: > 10 µM

## CC(=O)O[C@H]1C(=O)[C@@]2(C)[C@H]([C@H](OC(=O)c3ccccc3)[C@]3(O)C[C@H](OC(=O)[C@H](O)[C@@H](NC(=O)c4ccccc4)c4ccccc4)C(C)=C1C3(C)C)[C@]1(OC(C)=O)CO[C@@H]1C[C@@H]2O [PACLITAXEL]
[28]
  IC50: 0.01 µM
RKO
  IC50: > 3 µM
[27]
  IC50: 0.4 µM
L1210
  IC50: > 5 µM
P388 [29]
  IC50: > 5 µM
[1]
  EC50: 0.049 µM
[3]
  Activity: 27%
[5]
  Activity: 26.7%
[6]
  Activity: 26.6%
[7]
  Activity: 49.9%
[8]
  Activity: 11%
[9]
  Activity: 8.9%
[12]
  Activity: 10.1%
[13]
  Activity: 9.4%
[14]
  Activity: 8.5%
[15]
  Activity: 19%
[16]
  Activity: 87.8%
[17]
  Activity: 90.8%
[20]
  Activity: 63.2%
[21]
  Activity: 63.6%
[22]
  Activity: 64.8%
[23]
  Activity: 31.1%
[24]
  Activity: 1.2%
[25]
  Activity: 0.3%

## COC(=O)Nc1nc2cc(C(=O)c3cccs3)ccc2[nH]1 [NOCODAZOLE]
[28]
  IC50: 0.14 µM
RKO
  IC50: > 14 µM
[26]
  IC50: 0.3 µM
[27]
  IC50: 0.05 µM
P388 [30]
  IC50: 0.07 µM
P388 [29]
  IC50: 0.05 µM
[1]
  EC50: 0.091 µM
[3]
  Activity: 24.8%
[5]
  Activity: 23.6%
[6]
  Activity: 25.7%
[7]
  Activity: 25.7%
[8]
  Activity: 26.1%
[9]
  Activity: 6%
[12]
  Activity: 11.1%
[13]
  Activity: 10.6%
[14]
  Activity: 10%
[15]
  Activity: 9.9%
[16]
  Activity: 51.4%
[17]
  Activity: 93.2%
[20]
  Activity: 65.2%
[21]
  Activity: 64.6%
[22]
  Activity: 64.2%
[23]
  Activity: 64.4%
[24]
  Activity: 22.3%
[25]
  Activity: 0.9%

## COc1ccc(S(=O)(=O)Oc2c3ccccc3c(Cl)c3ccccc23)cc1
K562
  IC50: 0.35 µM

## COc1cccc(S(=O)(=O)Oc2c3ccccc3cc3ccccc23)c1
K562
  IC50: 0.48 µM
Tubulin
  IC50: 0.39 µM

## COc1cc([N+](=O)[O-])ccc1S(=O)(=O)Oc1c2ccccc2cc2sccc12
K562
  IC50: 1.4 µM

## COc1ccc(C=C2c3ccccc3C(=O)c3ccccc32)cc1O
[1]
  EC50: 0.2 µM
